The record followed here is ChEMBL document CHEMBL2169814, “Structure-based design, synthesis, and characterization of dual hotspot small-molecule HIV-1 entry inhibitors” (J Med Chem, 2012).

In series [1] the test system is Human immunodeficiency virus 1. The series is described as follows: Increase in binding of full length of HIV1 YU2 gp120 expressed into 17b in canine Cf2Th-CCR5 by SPR assay. On the technique in general: SPR reads the build-up and loss of mass on a sensor chip optically.
Series [2] has as its system Human immunodeficiency virus 1. The series is described as follows: Increase in binding of minimal core of HIV1 YU2 gp120 into 17b in canine Cf2Th-CCR5 by SPR assay.
The nature of series [3]: Inhibition of recombinant HIV-1 HXBc2 envelope glycoprotein-120 assessed as inhibition of viral entry in canine Cf2Th cells expressing CD4/CCR5 after 2 to 4 hrs by luciferase activity based luminescence assay. Format: cell-based, Human immunodeficiency virus 1. In outline: (§1)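 Single-round luciferase-reporter viruses were made in 293T cells with Gag-Pol packaging and Env plasmids (A-MLV Env plus rev), then normalized by RT activity. […] Cf2Th/CD4-CCR5 or CD4-CXCR4 targets were exposed for 2–4 h, cultured 48 h, lysed by freeze-thaw, and luciferase was read.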

Series [4] is described as follows: Inhibition of recombinant HIV-1 89.6 envelope glycoprotein-120 assessed as inhibition of viral entry in canine Cf2Th cells expressing CD4/CCR5 after 2 to 4 hrs by luciferase activity based luminescence assay. The format is cell-based, Human immunodeficiency virus 1. In outline:
as §1

Series [5] can be described thus: Inhibition of recombinant HIV-1 YU2 envelope glycoprotein-120 assessed as inhibition of viral entry in canine Cf2Th cells expressing CD4/CCR5 after 2 to 4 hrs by luciferase activity based luminescence assay. Format: cell-based, Human immunodeficiency virus 1. A digest of the protocol:
(§2)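 Single-round luciferase-encoding recombinant HIV-1 pseudotyped with wild-type or mutant YU2 Env, made in 293T cells and dosed by RT units. Cf2Th/CD4-CCR5 cells seeded 24 h before. […] Cells lysed by freeze-thaw; luciferase read by luminometer.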

Series [6] can be described thus: Inhibition of ampotrophic murine leukemia virus envelope glycoprotein assessed as inhibition of viral entry in canine Cf2Th cells expressing human CD4 and CCR5 after 2 to 4 hrs by luciferase activity based luminescence assay.
Series [7] can be described thus: Inhibition of recombinant HIV-1 JRFL envelope glycoprotein-120 assessed as inhibition of viral entry in canine Cf2Th cells expressing CD4/CCR5 after 2 to 4 hrs by luciferase activity based luminescence assay. The format is cell-based, Human immunodeficiency virus 1. In outline: as §1
Series [8] is described as follows: Inhibition of recombinant HIV-1 ADA envelope glycoprotein-120 assessed as inhibition of viral entry in canine Cf2Th cells expressing CD4/CCR5 after 2 to 4 hrs by luciferase activity based luminescence assay. The format is cell-based, Human immunodeficiency virus 1. A digest of the protocol: as §1
Series [9] deals with Human immunodeficiency virus 1. Put plainly: Antiviral activity against HIV-1 YU2 infected in canine Cf2Th-CCR5 cells assessed as activation of viral infectivity after 2 to 4 hrs by luminometer relative to TS-II-224. The format is functional, organism-based.
The nature of series [10]: Inhibition of recombinant HIV-1 KB9 envelope glycoprotein-120 assessed as inhibition of viral entry in canine Cf2Th cells expressing CD4/CCR5 after 2 to 4 hrs by luciferase activity based luminescence assay. Format: cell-based, Human immunodeficiency virus 1. In outline:
as §1

The test system of series [11] is Human immunodeficiency virus 1. The series is described as follows: Antiviral activity against HIV-1 YU2 infected in canine Cf2Th-CCR5 cells assessed as activation of viral infectivity after 2 to 4 hrs by luminometer relative to JRC-I-191. Format: functional, organism-based.
The test system of series [12] is Human immunodeficiency virus 1. The series is described as follows: Antiviral activity against HIV-1 clade B Env pseudovirus assessed as geometric mean titer for virus neutralization to infect human TZM-bl cells by luciferase assay. The format is functional, organism-based. The conditions noted are these: Human immunodeficiency virus 1, clade B. A digest of the protocol:
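Env-pseudoviruses made in 293T cells co-transfected with rev/env plasmid and env-deficient backbone (pSGΔ3env); supernatants harvested at 2 days, filtered. Virus (MOI ~0.01–0.1) preincubated 30 min at 37°C with serially diluted reagent (media with 10% DMSO), duplicate wells, then used to infect TZM-bl cells. Luciferase read-out; 5-parameter hill fit gives IC50/IC80; geometric mean titer across isolates.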

In series [13] the test system is Human immunodeficiency virus 1. The series is described as follows: Antiviral activity against HIV-1 clade C Env pseudovirus assessed as geometric mean titer for virus neutralization to infect human TZM-bl cells by luciferase assay. Format: functional, organism-based. In outline:
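Env-pseudoviruses were made in 293T cells cotransfected with rev/env plasmid and the env-deficient pSGΔ3env backbone, then harvested at 2 days. Virus (MOI ~0.01–0.1) was preincubated 30 min at 37°C with serially diluted compound in medium containing 10% DMSO, in duplicate, then used to infect TZM-bl cells. Luciferase read-out; IC50 from a 5-parameter Hill fit; geometric mean across isolates.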

In series [14] the test system is Human immunodeficiency virus 1. The series is described as follows: Antiviral activity against HIV-1 YU2 infected in canine Cf2Th-CCR5 cells assessed as activation of viral infectivity after 2 to 4 hrs by luminometer relative to NBD-556. The format is functional, organism-based.
Series [15] in a line: Binding affinity to HIV-1 YU2 gp120 at 80 to 130 uM by VP-ITC analysis. Details: species or system Human immunodeficiency virus 1. A general note: ITC needs no label: the signal is the heat of the interaction.
The test system of series [16] is Envelope glycoprotein gp160 (Human immunodeficiency virus type 1 group M subtype B (isolate HXB2)(HIV-1)), P04578 [S375W]. The series is described as follows: Inhibition of recombinant HIV-1 YU2 envelope glycoprotein-120 S375W mutant assessed as inhibition of viral entry in canine Cf2Th cells expressing CD4/CCR5 after 2 to 4 hrs by luciferase activity based luminescence assay. The format is cell-based. The conditions noted are these: Human immunodeficiency virus 1. In outline:
as §2

Series [17] in a line: Cytotoxicity against canine Cf2Th-CD4-CCR5 assessed as cell viability at 1 to 100 uM after 48 hrs by luminometer. The format is cell-based, Canis lupus familiaris. Particulars: dog, thymocyte. A digest of the protocol: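 Cf2Th/CD4-CCR5 cells were seeded at 6×10^3/well 24 h ahead and exposed to compound at 1–100 μM (DMSO at 2% as control) for 2–4 h at 37°C. Medium was then topped up and cells were incubated 48 h at 37°C. After 30 min at room temperature, CellTiter-Glo was added for 5–10 min, and luminescence was read for 5 s.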

Active and inactive are the calls of the source. The rule behind the calls is not given here.

As usually defined, the IC50 is the concentration that inhibits the measured activity by half. `N[C@H]1Cc2ccccc2[C@@H]1NC(=O)C(=O)Nc1ccc(Cl)c(F)c1`: the outcome in [1], in series [2] and in [9] was Active. Besides, the IC50 in [3] turned out to be 50 µM; in [4], 50 µM; in [5] it was 53.9 µM; in [6] it was 56.9 µM; in [7], 50 µM; in series [8], 50 µM. Besides, the IC50 in series [10] was found to be 50 µM.

Turning to `CN1C(C)(C)CC(NC(=O)C(=O)Nc2ccc(Cl)c(F)c2)CC1(C)C`, the outcome in series [1], in series [2] and in series [11] was Active. The half-maximal inhibitory concentration (IC50) in series [5] amounted to 48.8 µM; in series [6], 93.4 µM.

Turning to `CC1(C)CC(NC(=O)C(=O)Nc2ccc(Cl)cc2)CC(C)(C)N1`, the IC50 was more than 100 µM in series [5], 29.3 µM in [12] and more than 100 µM in [6]. The outcome in series [13] was Active.

The Kd is a measure of binding affinity in units of concentration. Lower therefore signals higher affinity. Take `CC1(C)CC(NC(=O)C(=O)Nc2ccc(Br)cc2)CC(C)(C)N1`: the outcome in [14] was Active. Also, the IC50 in series [5] and in [6] was more than 100 µM in each case. In series [15], this compound came in with a dissociation constant (Kd) of 2.2 µM.

As to `N=C(N)N[C@@H]1Cc2ccccc2[C@H]1NC(=O)C(=O)Nc1ccc(Cl)c(F)c1`, the result in series [1], in series [2] and in series [13] was Active. Besides, the outcome in series [16] and in series [9] was inactive. Also, the figures for the IC50 in series [5], in [12] and in series [6] were 21.3 µM, 8.9 µM and more than 100 µM, respectively. In series [15], this compound had a dissociation constant (Kd) of 0.3 µM.

Turning to `CC1(C)CC(NC(=O)C(=O)Nc2ccc(Cl)c(F)c2)CC(C)(C)N1`, in series [14], the outcome was Active. The concentration for half-maximal inhibition (IC50) in series [5] was 54.4 µM; in series [6] it was more than 100 µM.

As for `N[C@@H]1Cc2ccccc2[C@H]1NC(=O)C(=O)Nc1ccc(Cl)c(F)c1`, the result in series [1], in series [2] and in series [9] was Active. Moreover, the concentration for half-maximal inhibition (IC50) came out at 50 µM in series [3]; 50 µM in [4]; 86.9 µM in series [5]; 85.9 µM in series [6]; 50 µM in [7]; 50 µM in [8]. Further, the concentration for half-maximal inhibition (IC50) in [10] was 50 µM. The compound further returned a Kd in [15] of 1.1 µM.

For the compound `N=C(N)N[C@H]1Cc2ccccc2[C@@H]1NC(=O)C(=O)Nc1ccc(Cl)c(F)c1.O=CO`, the outcome in series [1], in series [2] and in [13] was Active. The outcome in series [16] and in series [9] was inactive. For the same compound, the IC50 was 22.9 µM in series [5], 7.9 µM in series [12] and more than 100 µM in series [6]. Also, the Activity entry in [17] is listed as “Non-toxic”. The Kd in series [15] amounted to 0.25 µM.
